# Measurements from different studies.
# Lines come from different studies, so protocols differ.
# Effect on: enzyme activity
# Action: inhibitor
# SRC: Proto-oncogene tyrosine-protein kinase Src (SRC, Homo sapiens, UniProt P12931)
Compound,target,test,conditions,remaining activity [%]
O=C(Nc1cnn(-c2csc(C(=O)NC3COC3)c2)c1)Nc1ccccc1Cl,SRC,,5 µM,91.1
COc1cc(Nc2cnc(C#N)c(O[C@H](C)CN(C)C)n2)ncc1-c1cnn(C)c1,SRC,radiometric,10 µM,72
CC(C)(C)c1nc2c(s1)c1nc(N)ncc1c1ccc(NS(=O)(=O)c3c(F)cccc3F)c(F)c12,SRC,radiometric,1 µM,89
Cc1[nH]c(/C=C2\C(=O)Nc3ccc(F)cc32)c(C)c1C(=O)N[C@H]1CCN(C(=O)N(C)C)C1,SRC,,1 µM,89
Nc1nc(Nc2ccccc2)sc1C(=O)c1c(F)cccc1F,SRC,,10 µM,47
Nc1ncnc2occ(-c3ccc(NC(=O)Nc4cc(C(F)(F)F)ccc4F)cc3)c12,SRC,,20 µM,0.2
Cc1ccc(C(=O)Nc2ccc(CN3CCN(C)CC3)c(C(F)(F)F)c2)cc1C#Cc1cnc2cccnn12,SRC,,23.5 nM,12
CCN(CC)c1ccc(C2=NNC(=O)CC2C)cc1[N+](=O)[O-] (stereo not drawn),SRC,,10 µM,94
Oc1cccc(-c2nc(N3CCOCC3)c3oc4ncccc4c3n2)c1,SRC,,10 µM,99
CC(C)(C)C(=O)c1sc(NC2CCCCC2)nc1N,SRC,,10 µM,99
Cc1ccc(NC(=O)c2ccc(C)c(C(F)(F)F)c2)cc1C#Cc1nn(C2CCC(O)CC2)c2ncnc(N)c12 (stereo not drawn),"Proto-oncogene tyrosine-protein kinase Src (SRC, Homo sapiens, UniProt P12931, T341M)",,10 µM,20
CC(C)(O)[C@H]1CC[C@H](Nc2ccc3ncc(-c4cccc(C(F)(F)F)c4)n3n2)CC1,SRC,,1 µM,27.9
